Drawing on ChEMBL document CHEMBL4715833, “Design, synthesis, in-vitro, in-vivo and in-silico studies of pyrrolidine-2,5-dione derivatives as multitarget anti-inflammatory agents” (Eur J Med Chem, 2020), this text covers IC50, Activity and inhibition in vivo for two compounds.

For data set [1], the target named is T1, Polyunsaturated fatty acid 5-lipoxygenase (Homo sapiens, UniProt P09917).
T1 sequence (P09917 whole entry): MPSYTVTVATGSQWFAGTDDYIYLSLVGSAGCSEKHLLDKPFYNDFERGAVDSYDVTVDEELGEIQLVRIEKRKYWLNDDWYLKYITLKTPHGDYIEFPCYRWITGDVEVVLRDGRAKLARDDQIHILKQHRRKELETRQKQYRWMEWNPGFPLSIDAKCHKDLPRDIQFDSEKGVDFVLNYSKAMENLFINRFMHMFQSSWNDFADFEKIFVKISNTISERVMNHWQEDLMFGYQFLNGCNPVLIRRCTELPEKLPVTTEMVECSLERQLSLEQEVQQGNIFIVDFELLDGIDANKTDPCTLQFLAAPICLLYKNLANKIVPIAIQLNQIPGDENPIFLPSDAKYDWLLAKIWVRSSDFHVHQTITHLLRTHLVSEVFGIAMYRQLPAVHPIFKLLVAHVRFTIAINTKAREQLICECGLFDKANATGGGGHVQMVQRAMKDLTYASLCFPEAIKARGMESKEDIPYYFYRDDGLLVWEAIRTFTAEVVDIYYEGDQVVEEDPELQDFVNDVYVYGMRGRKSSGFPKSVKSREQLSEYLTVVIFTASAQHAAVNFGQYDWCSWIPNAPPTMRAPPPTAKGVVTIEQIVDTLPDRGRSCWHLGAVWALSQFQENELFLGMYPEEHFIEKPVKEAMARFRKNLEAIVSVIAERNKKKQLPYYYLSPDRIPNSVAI
In words: Inhibition of recombinant human 5LOX expressed in baculovirus infected Sf insect cells using linoleic acid as substrate preincubated for 5 mins followed by substrate addition.

The nature of data set [2]: Acute toxicity in Swiss albino mouse assessed as mortality at 1000 mg/kg, ip administered as single dose measured after 24 hrs. It counts as organism-based. The conditions noted are these: in vivo. In short, it runs like this:
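Swiss albino mice of either sex (30-35 g), housed at 22-25 °C with 12 h light/dark and free food and water. Single i.p. dose; the saline control got 10 mL/kg. Deaths were counted 24 h after dosing. Dose table lists groups of 8 male and 8 female mice given 5 to 2000 mg/kg.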

Data set [3] can be described thus: Acute toxicity in Swiss albino mouse assessed as clinical changes in skin at 1000 mg/kg, ip administered as single dose measured after 4 hrs. Conditions: in vivo. It counts as organism-based. An outline of the steps: (§1)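 Swiss albino mice of either sex (30-35 g), kept at 22-25 °C on a 12 h light/dark cycle with free food and water. Single i.p. dose; controls received normal saline 10 mL/kg. Animals were watched at random for allergic or abnormal behavioural signs during the first 4 h.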

The nature of data set [4]: Acute toxicity in Swiss albino mouse assessed as clinical changes in respiratory rate at 1000 mg/kg, ip administered as single dose measured after 4 hrs. The conditions noted are these: in vivo. The data set is classed as organism-based. In short, it runs like this: as §1
Data set [5] in a line: Acute toxicity in Swiss albino mouse assessed as clinical changes in defecation at 1000 mg/kg, ip administered as single dose measured after 4 hrs. It counts as organism-based. The conditions noted are these: in vivo. An outline of the steps:
as §1

Data set [6] can be described thus: Acute toxicity in Swiss albino mouse assessed as changes in central nervous system at 1000 mg/kg, ip administered as single dose measured after 4 hrs. It counts as organism-based. Conditions: in vivo. An outline of the steps: as §1
Data set [7] is described as follows: Acute toxicity in Swiss albino mouse assessed as change in gait at 1000 mg/kg, ip administered as single dose measured after 4 hrs. Conditions: in vivo. The data set is classed as organism-based. In short, it runs like this:
as §1

Data set [8] can be described thus: Acute toxicity in Swiss albino mouse assessed as tremor at 1000 mg/kg, ip administered as single dose measured after 4 hrs. The data set is classed as organism-based. Conditions: in vivo. In short, it runs like this:
as §1

Data set [9] relates to Mus musculus. In words: Antiinflammatory activity against carrageenan-induced paw edema in Swiss mouse assessed as inhibition of paw edema at 25 mg/kg administered 30 mins prior to carrageenan challenge and measured after 1 hr by […]-method (reference value: 7.66 +/- 3.753%). The data set is classed as functional. The conditions noted are these: 1.5 h, time 90 min. For orientation: In the carrageenan paw model, swelling and tenderness develop within hours.

The test system of data set [10] is Mus musculus. In words: Antiinflammatory activity against carrageenan-induced paw edema in Swiss mouse assessed as inhibition of paw edema at 50 mg/kg administered 30 mins prior to carrageenan challenge and measured after 1 hr by […]-method (reference value: 7.66 +/- 3.753%). The data set is classed as functional. Conditions: 1.5 h, time 90 min.

The test system of data set [11] is Mus musculus. Nature of the data set: Antiinflammatory activity against carrageenan-induced paw edema in Swiss mouse assessed as inhibition of paw edema at 100 mg/kg administered 30 mins prior to carrageenan challenge and measured after 1 hr by […]-method (reference value: 7.66 +/- 3.753%). The data set is classed as functional. The conditions noted are these: 1.5 h, time 90 min.

For data set [12], the system named is Mus musculus. Nature of the data set: Antiinflammatory activity against carrageenan-induced paw edema in Swiss mouse assessed as inhibition of paw edema at 50 mg/kg administered 30 mins prior to carrageenan challenge and measured after 2 hrs by […]-method (reference value: 7.39 +/- 2.475%). The data set is classed as functional. Conditions: time 2.5 hrs.

Data set [13] deals with Mus musculus. Nature of the data set: Antiinflammatory activity against carrageenan-induced paw edema in Swiss mouse assessed as inhibition of paw edema at 25 mg/kg administered 30 mins prior to carrageenan challenge and measured after 3 hrs by […]-method (reference value: 11.41 +/- 3.069%). It counts as functional. Conditions: time 3.5 hrs.
In data set [14] the test system is Mus musculus. In words: Antiinflammatory activity against carrageenan-induced paw edema in Swiss mouse assessed as inhibition of paw edema at 100 mg/kg administered 30 mins prior to carrageenan challenge and measured after 3 hrs by […]-method (reference value: 11.41 +/- 3.069%). The data set is classed as functional. The conditions noted are these: time 3.5 hrs.

Data set [15] concerns Mus musculus. Nature of the data set: Antiinflammatory activity against carrageenan-induced paw edema in Swiss mouse assessed as inhibition of paw edema at 25 mg/kg administered 30 mins prior to carrageenan challenge and measured after 4 hrs by […]-method (reference value: 14.46 +/- 1.568%). It counts as functional. Conditions: time 4.5 hrs.
Data set [16] deals with Mus musculus. In words: Antiinflammatory activity against carrageenan-induced paw edema in Swiss mouse assessed as inhibition of paw edema at 50 mg/kg administered 30 mins prior to carrageenan challenge and measured after 4 hrs by […]-method (reference value: 14.46 +/- 1.568%). The data set is classed as functional. The conditions noted are these: time 4.5 hrs.

Data set [17] has as its system Mus musculus. In words: Antiinflammatory activity against carrageenan-induced paw edema in Swiss mouse assessed as inhibition of paw edema at 25 mg/kg administered 30 mins prior to carrageenan challenge and measured after 5 hrs by […]-method (reference value: 7.31 +/- 3.204%). It counts as functional. Conditions: time 5.5 hrs.
The test system of data set [18] is Mus musculus. Nature of the data set: Antiinflammatory activity against carrageenan-induced paw edema in Swiss mouse assessed as inhibition of paw edema at 50 mg/kg administered 30 mins prior to carrageenan challenge and measured after 5 hrs by […]-method (reference value: 7.31 +/- 3.204%). It counts as functional. Conditions: time 5.5 hrs.
The test system of data set [19] is Mus musculus. In words: Antiinflammatory activity in histamine-induced paw edema in Balb/c mouse assessed as inhibition of paw edema at 100 mg/kg, ip administered 1 hr prior to histamine challenge and measured after 1 hr relative to control. The data set is classed as functional. The conditions noted are these: time 2 hrs. An outline of the steps: (§2)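 BALB/c mice of either sex (30–35 g), 8 per group, dosed i.p. with 10% DMSO, reference drug or compound (100 mg/kg). After 1 h, subplantar irritant: PGE2 0.01 µg/ml, bradykinin 20 µg/ml, histamine 0.1 ml of 1 mg/ml, or leukotriene 10 µg/ml.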

Data set [20] has as its system Mus musculus. In words: Antiinflammatory activity in leukotriene-induced paw edema in Balb/c mouse assessed as inhibition of paw edema at 100 mg/kg, ip administered 1 hr prior to leukotriene challenge and measured after 3 hrs relative to control. The conditions noted are these: time 4 hrs. It counts as functional. In short, it runs like this:
as §2

Data set [21] is described as follows: Antiinflammatory activity assessed as inhibition of heat-induced albumin denaturation preincubated for 20 mins followed by heating at 51 degC and measured after 3 mins by UV-vis spectrophotometric method.

Turning to `Cc1ccc(C(=O)CC2CC(=O)N(c3ccc(S(N)(=O)=O)cc3)C2=O)cc1` (centres undefined), in data set [1], the half-inhibitory concentration (IC50) turned out to be 0.86 µM. The Activity result in data set [2], in [3], in data set [4], in [5], in [6] and in data set [7] was “Non-Toxic” in each case. The Activity entry in [8] is listed as “Non-Toxic”. Further, the inhibition in vivo at 25 mg/kg with Mus musculus [9] is 45.6%; with Mus musculus [13], 51.5%; with Mus musculus [15], 54.2%; in the data set with Mus musculus [17] it was 56.6%. The inhibition in vivo at 50 mg/kg in the data set on Mus musculus [10] was determined as 51.5%; in the data set with Mus musculus [12], 57.3%; in the data set with Mus musculus [16] it was 57.3%; in the data set on Mus musculus [18] it was 59.3%. Moreover, the inhibition in vivo at 100 mg/kg stood at 55.2% in the data set with Mus musculus [11], 61.6% with Mus musculus [14], 32.4% in the data set with Mus musculus [19] and 74.4% with Mus musculus [20].

Consider `O=C1CCCCC1C1CC(=O)N(Cc2ccccc2)C1=O` (centres undefined), for which the figures for the IC50 in [1] and in [21] were 36 µM and 24.5 µM, respectively. Besides, the Activity entry in data set [2], in [3], in data set [4], in data set [5], in data set [6] and in data set [7] was “Non-Toxic” in each case. Also, the Activity entry in [8] was “Non-Toxic”. The inhibition in vivo at 25 mg/kg with Mus musculus [9] was determined as 24.3%; in the data set on Mus musculus [13], 23.3%; in the data set with Mus musculus [15] it was 27.8%; with Mus musculus [17], 23.4%. In addition, the inhibition in vivo at 50 mg/kg turned out to be 34.5% in the data set with Mus musculus [10], 37.4% in the data set with Mus musculus [12], 44.5% in the data set on Mus musculus [16] and 47.8% with Mus musculus [18]. Moreover, the values for the inhibition in vivo at 100 mg/kg in the data set on Mus musculus [11] and in the data set with Mus musculus [14] were 44.7% and 51.6%, respectively.

In general, IC50 refers to the concentration that gives 50% inhibition. By inhibition in vivo is commonly meant the share of the control response that was lost under treatment.
